Screening results (PubChem BioAssay)
Compounds with a hit are over-represented: about 4% of the library has one in this group of screens.
E-sel inducer = E-selectin induction on HUVECs; hit rate 0.37% among 260,000; HUVEC E-selectin immunofluorescence imaging; normalized: neutral wells 0, TNF-alpha wells 100; P16581; activation, % at 7.58 µM;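 active = mean E-selectin-positive cell signal at least 10% of the positive control, reached in at least 60% of replicates, without over 20% cell loss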
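Read-out: % PE-positive cells | Test system: HUVEC | Doses: One compound dose added by pin transfer | Buffer or medium: EGM-2 over gelatin coat | Signal: Immunofluorescence imaging | Benchmarks: TNF-alpha, DMSO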
FN deposit inh = fibronectin deposition inhibition; AH1F fibroblasts, Alexa488-fibronectin deposition fluorescence, overnight; hit rate 0.086% among 350,000; inhibition, % at 12.6 µM;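 active = mean inhibition across replicates of 30% or more, regardless of how many single replicates reach that level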;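 also: positive control wells lacked labelled fibronectin entirely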
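Material: AH1F fibroblast monolayer depositing Alexa488-labelled fibronectin into matrix | Input: 10000 AH1F cells/well | Medium: DMEM plus 2% serum, read in PBS | Reagent: Alexa488-fibronectin, 24 nM final in well | Compound dosing: One dose per compound, pinned | Schedule: 1 h adhesion, overnight exposure | Measured by: Fluorescence at 485 nm excitation, 525 nm emission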
rRNA inh HTS = selective bacterial rRNA inhibition in E. coli; E. coli WT GFP vs humanized-ribosome RFP mutants, fluorescence, 24 h; hits give low values; DMSO median 0, no signal -100; GFP signal change (wild-type ribosome), % (no concentration beside the values); hit rate 1.6% among 350,000; AID 720706;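 active = significant combined selectivity score with lowered wild-type GFP, culture density cut under 30%, mutant RFP and density less affected; inactive = any of these conditions unmet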
FGF22 binding = shifts melting point of recombinant human FGF22. recombinant FGF22 thermal shift, SYPRO orange fluorescence; percent of sucrose octasulfate shift, DMSO zero. activity (Tm shift, normalised), % at 9.99 µM. hit rate 1.5% among 340,000;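 active = mean Tm shift, scaled 0 neutral to 100 positive control, at about 1.3% or above, every replicate too, limit read from the data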
Target sequence (Q9HCT0 whole entry, looked up): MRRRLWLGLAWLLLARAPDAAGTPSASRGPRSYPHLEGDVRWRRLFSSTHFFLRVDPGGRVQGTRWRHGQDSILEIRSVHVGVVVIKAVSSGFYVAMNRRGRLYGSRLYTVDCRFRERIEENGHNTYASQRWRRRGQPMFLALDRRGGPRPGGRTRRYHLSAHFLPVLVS
SIRT5 inh = sirtuin-5 (human) deacylase inhibition; Q9NXA8; Purified SirT5, succinyl-peptide AMC, trypsin-coupled fluorescence; AID 652115; hit rate 1.1% among 330,000; inhibition, % at 15 µM; in the data active = inhibition above about 15%
Target sequence (Q9NXA8 whole entry, looked up): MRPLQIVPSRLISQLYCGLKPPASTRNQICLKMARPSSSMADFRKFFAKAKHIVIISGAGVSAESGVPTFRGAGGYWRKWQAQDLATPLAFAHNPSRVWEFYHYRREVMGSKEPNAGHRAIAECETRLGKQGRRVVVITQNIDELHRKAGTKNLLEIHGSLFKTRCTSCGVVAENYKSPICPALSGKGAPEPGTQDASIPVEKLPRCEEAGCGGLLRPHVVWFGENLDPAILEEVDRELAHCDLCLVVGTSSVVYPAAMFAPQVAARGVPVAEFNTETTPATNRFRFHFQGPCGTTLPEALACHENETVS
Statin myotox sup = suppression of simvastatin myotoxicity; C2C12 myotubes + simvastatin, ATP luminescence, 48 h; scaled: DMSO 0, geranylgeraniol control 100; rescue of ATP level, % at 7.49 µM; hit rate 0.78% among 330,000;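 active = mean ATP rescue above about 67%, or every replicate alone reaching that limit, limit read from the data, passing the limit was not always enough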;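 also: myotubes were challenged with 10 µM simvastatin during compound exposure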
An asterisk follows results filed as active; ? = inconclusive; · = no result shown; ! = not confirmed by another sample.

SMILES	E-sel inducer	FN deposit inh	rRNA inh HTS	FGF22 binding	SIRT5 inh	Statin myotox sup
COc1cc(/C=N/NC(=O)c2nonc2N)cc(OC)c1OC	·	-1	16	0	18*	-2
Cc1noc(C)c1NC(=O)Nc1cccc2c1O[C@@H](CN(C)Cc1ccc(Oc3ccccc3)cc1)[C@H](C)CN([C@@H](C)CO)C2=O	0	-3	-6	0	-1	·
COc1ccc(NC(=O)CC2C(=O)N(c3ccc(OC)cc3)C(=S)N2NC(=O)c2cccc(F)c2)cc1 (centres undefined)	3	-2	·	·	·	·
CC(C)NC(=O)N(C)C[C@H]1Oc2ccc(NC(=O)CCN3CCOCC3)cc2C(=O)N([C@H](C)CO)C[C@H]1C	26	·	-2	0	4	-9
Cc1nc(N/N=C/c2ccc(O)cc2O)cc(N2CCOCC2)n1	-1	-12	-37*	0	9	-15
O=C(C[C@@H]1CC[C@@H](NC(=O)Cc2ccccn2)[C@@H](CO)O1)NCCc1ccncc1	0	-4	0	0	-1	-6
O=C(COC(=O)c1c[nH]c(=O)[nH]c1=O)Nc1ccccc1F	·	-1	15	43*	1	·
CC(C)CN(C(=O)COC(=O)c1cccc2ccccc12)c1c(N)n(Cc2ccccc2)c(=O)[nH]c1=O	3	·	9	0	-1	·
C[C@@H]1CN([C@@H](C)CO)C(=O)c2cc(-c3ccc(C#N)cc3)cnc2O[C@H]1CN(C)CC1CCCCC1	0	·	3	0	-24	11
O=S(=O)(Nc1ccccc1Cl)c1ccc(-c2ccccn2)s1	0	5	-37*	0	-4	10
COc1ccc(NC(=O)c2ccccc2NS(=O)(=O)c2ccc(C)cc2)c([N+](=O)[O-])c1	5	-2	·	·	·	·
C[C@@H]1CN([C@@H](C)CO)C(=O)c2cc(Br)cnc2O[C@@H]1CN(C)C(=O)C1CCOCC1	1	·	5	0	-4	4
Cc1ccc(S(=O)(=O)N(C)C[C@H]2Oc3c(NC(=O)Nc4ccccc4)cccc3C(=O)N([C@@H](C)CO)C[C@H]2C)cc1	0	·	-4	-1	·	123*
CCC(=O)Nc1cc(C(=O)O)ccc1Sc1ccc(Cl)cc1	·	8	-5	44*	-3	-4
COc1ccc(CN2C(=O)COc3ccccc32)cc1	0	10	5	0	-4	5
Cc1sc2ncn(CC(=O)Nc3cccc(S(N)(=O)=O)c3)c(=O)c2c1-c1ccccc1	·	-8	-29*	0	-3	-11
COc1ccc(-c2nc(CC(=O)O)cs2)cc1	·	·	·	·	·	105*
COc1ccc(OC)c(C(=O)COC(=O)c2cc(C)oc2C)c1	·	·	·	·	·	4
CCC(=O)NC(=S)Nc1ccccc1OC	·	·	·	·	·	133*
Cc1cccn2cc(-c3cc4ccccc4oc3=O)nc12	0	6	2	43*	-2	-17
O=C(CSc1ccc(-c2ccccc2)nn1)N1CCN(c2ccccc2)CC1	0	0	8	0	18*	·
Cc1c(NS(=O)(=O)c2cccc(C(=O)Nc3ccccc3)c2)c(=O)n(-c2ccccc2)n1C	0	4	-1	0	1	5
CC(=O)c1ccc(NC(=O)c2ccc(CSc3ccccc3)o2)cc1	·	·	-31*	0	-4	·
COc1ccccc1NC(=O)N[C@@H]1CC[C@@H](CCn2cc(-c3ccccc3)nn2)O[C@@H]1CO	-1	·	0	0	0	3
COc1ccc(C#Cc2ccc3c(c2)O[C@H](CN(C)S(=O)(=O)c2ccccc2F)[C@H](C)CN([C@H](C)CO)S3(=O)=O)cc1	0	-7	8	0	16*!	5
SMILES	E-sel inducer	FN deposit inh	rRNA inh HTS	FGF22 binding	SIRT5 inh	Statin myotox sup
Cc1ccc(C(=O)N2CCN(S(C)(=O)=O)C2)cc1	·	·	·	·	·	4
CCC(C)SCc1nc2ccccc2[nH]1 (centres undefined)	·	·	·	·	·	121*
O=S1(=O)c2ccc(Br)cc2OCCC2CCCCN21 (centres undefined)	0	-6	-21*	0	·	·
Cc1cccc(CNc2ncnc3ccc(-c4ccccc4Cl)cc23)c1	0	-8	-10	0	-17	-25
O=C(c1cc(F)ccc1F)C1CCCN(C(=O)CCN2CCCCO2)C1 (centres undefined)	·	·	14	43*	2	7
CCN1/C(=C2\C(=O)N(C)C(=S)N2C)C=Cc2ccccc21	·	-4	·	43*	-2	·
Nc1ccc2c(c1)Cc1cc(N)c(Cl)cc1-2	2	-2	-31*	-1	3	17
C[C@H](CO)N1C[C@H](C)[C@@H](CN(C)S(=O)(=O)c2ccc(F)cc2)Oc2cc(Br)ccc2S1(=O)=O	1	-1	-25*!	0	-5	?
C[C@H]1CCCCO[C@H](CN(C)Cc2ccc(Cl)c(Cl)c2)[C@@H](C)CN([C@@H](C)CO)C(=O)c2cc(NS(=O)(=O)c3ccccc3)ccc2O1	0	·	-5	0	0	·
O=C(Nc1ccccc1C(=O)O)c1cccc(NC(=O)c2ccco2)c1	·	-7	-3	·	-1	-4
CCN1[C@@H]2c3ccc(-c4ccc(OC)cc4)c(=O)n3C[C@@H]2[C@@H](CO)[C@@H]1C(=O)N(C)C	0	·	-2	·	·	-16
O=C(NC1CCCC1)C(c1ccsc1)N(Cc1ccco1)C(=O)Cc1cccs1 (centres undefined)	·	·	·	·	·	118*
CO[C@H](CN(C)CC1CCOCC1)[C@@H](C)CN(C(=O)Nc1ccc(F)cc1)[C@@H](C)CO	0	1	0	1	1	1
Cc1c(OC(C)C(=O)NCC2CCC(C(=O)O)CC2)ccc2c3c(c(=O)oc12)CCCC3 (centres undefined)	·	7	11	0	-16	95*
COc1cc(S(=O)(=O)Nc2ccc3cn[nH]c3c2)ccc1Cl	·	11	-29	44*	2	-4
Cc1nc2c(n1O)CCC/C2=N\O	·	·	·	·	·	5
